Values joined by “and” are separate entries in the source; they are usually repeats but may differ in a detail not shown here. Equal values may be shown once. Read-outs that look alike come from different tables or passages of the source.
Columns and labels:
[1] = DPPH radical scavenging, 96-well colorimetric assay; assay type: biochemical; settings: read-out: DPPH radical scavenging IC50 value; 30 minutes incubations; mean ± SD, n = 3
[2] = tested on: breast carcinoma MCF7 cell line; assay: Antiproliferation, sulforhodamine B colorimetric bioassay, MCF7; assay type: cell-based; settings: read-out: Cytotoxicity (as of %Control) IC50, MCF7, 72 h incubations, SRB, mean ± SD, n = 3-4
[3] = tested on: skin melanoma A375.s2 cell line; assay: Antiproliferation, sulforhodamine B colorimetric bioassay, A375.s2; assay type: cell-based; settings: read-out: Cytotoxicity (as of %Control) IC50, A375.s2; 72 h incubations, SRB; mean ± SD, n = 3-4
[4] = tested on: normal periodontal ligament fibroblasts (PDL); assay: Cytotoxicity in normal periodontal ligament fibroblasts; assay type: cell-based
Method in brief: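 Normal periodontal ligament fibroblasts exposed to test compound for 72 h. […] Selectivity index is the compound's IC50 on PDL divided by its IC50 on a given cancer cell line.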

[5] = tested on: breast carcinoma T47D cell line; assay: Antiproliferation, sulforhodamine B colorimetric bioassay, T47D; assay type: cell-based; settings: read-out: Cytotoxicity (as of %Control) IC50, T47D, 72 h incubations, SRB, mean ± SD, n = 3-4
[6] = tested on: Nitric oxide synthase / NO in LPS prompted RAW264.7 macrophages; assay type: cell-based; settings: mean ± SD, n = 3

Molecule O=C1O[C@H]([C@@H](O)CO)C(O)=C1O [Ascorbic acid, ascorbic acid] has an IC50 [1] of 3.37 µM.

Work on N.N.[Cl][Pt][Cl] [Cisplatin, cisplatin] yielded an IC50 [2] of 92.6 ± 12.5 µM, an IC50 ([2]; listed as cisplatin) of 92.6 µM and an IC50 [3] of 0.7 ± 0.1 µM. For the same molecule, the “IC50 PDL Fibro” value ([4]; 72h incubations, mean ± SD, n = 3) was “(0.21 ± 0.04) µg/mL”, the IC50 ([4]; read-out: IC50 PDL Fibro, 72h incubations, mean ± SD, n = 3) was 0.71 ± 0.13 µM and the IC50 [5] was 45.1 ± 7.84 µM. For the same molecule, the IC50 ([5]; listed as cisplatin) was 45.2 µM and 45 µM.

With COc1ccc2c(c1)c(CC(=O)O)c(C)n2C(=O)c1ccc(Cl)cc1 [Indomethacin, indomethacin] the IC50 ([6]; Mus musculus, RAW264.7, 24 h, read-out: NOS- IC50 value (NO scavenging/antiinflammation), LPS prompted RAW264.7, 24h incubations, Griess assay) was 55.1 µM and 26.9 µg/mL and the IC50 ([6]; read-out: NOS- IC50 value (NO scavenging/antiinflammation), LPS prompted RAW264.7, 24h incubations, Griess assay) was 55.1 ± 2.25 µM.

— paper PMC9727339 (Asian Pacific Journal of Cancer Prevention : APJCP, 2022)
